Data set [1] relates to human prostate (PC-3) cancer cell line. The data set can be described thus: In vitro cytotoxic studies. It is filed as cell-based. As to conditions: PC-3 cells; for Cytotoxicity against PC-3 cell line (in words): tested at 0.2, 2.0 and 20 μM; for Cytotoxicity % inhibition: 72 h, MTT. The method, boiled down: (§1)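 PC-3 cells grown in DMEM with 10% FBS and plated in 96-well format. They were exposed to test compound over 20 μM–0.001 μM for 72 h. MTT was then added (stock 5 mg/ml in PBS) for 4 h. Plates were spun, supernatant removed and formazan dissolved in DMSO with 30 min shaking. A550 was read and percentage inhibition calculated.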

Data set [2] in a line: In vitro cytotoxic studies. As to conditions: human, PC-3 prostate cancer cells. The format is cell-based, human. The method, boiled down: as §1
The subject of the next data set is Tritrichomonas foetus. The data set can be described thus: In vitro protozoal parasite susceptibility assay. The format is cell-based. As to conditions: 24 h; for inhibition at 50 µM: Tritrichomonas foetus, read-out: Average % inhibition at 50 μM (Tritrichomonas foetus); for Average % inhibition at 50 μM (Tritrichomonas foetus): T. foetus strain D1, cells counted with hemacytometer. The method, boiled down: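 T. foetus strain D1 was screened in TYM Diamond's medium. Test compound was dissolved in DMSO and diluted into the medium. After 24 h exposure, parasites were counted with a hemacytometer.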

We go through 24 compounds from article PMC7115568 (European Journal of Medicinal Chemistry, 2014).

Entries after “also recorded” stand apart in the source; their conditions may differ.

For orientation: inhibition means how much of the control response was suppressed. `Cc1ccc2c(c1)C(=O)C(=O)N2CC#CCN1CCN(c2ccnc3cc(Cl)ccc23)CC1` [Compound 7d, 1-{4-[4-(7-Chloro-quinolin-4-yl)-piperazin-1-yl]-but-2-ynyl}-5-methyl-1H-indole-2,3-dione]: in data set [1], the “Cytotoxicity against PC-3 cell line (in words)” value (“Cytotoxicity … (in words)” for short) is on record as “no cytotoxicity; also recorded: minimal toxicity”. In data set [2], the cytotoxicity at 72 h, 0.2 µM was determined as 1.3%; the cytotoxicity at 72 h, 2 µM turned out to be 8.1%; the cytotoxicity at 72 h, 20 µM is 8.2%. Moreover, in the data set with Tritrichomonas foetus, the inhibition at 50 µM was 59.1%.

With `O=C1C(=O)N(CC#CCN2CCN(c3ccnc4cc(Cl)ccc34)CC2)c2ccc([N+](=O)[O-])cc21` [Compound 7e, 1-{4-[4-(7-Chloro-quinolin-4-yl)-piperazin-1-yl]-but-2-ynyl}-5-nitro-1H-indole-2,3-dione], in data set [2], the cytotoxicity at 72 h, 0.2 µM stood at 0.5%; the cytotoxicity at 72 h, 2 µM was 3.2%; the cytotoxicity at 72 h, 20 µM was found to be 4.8%. In addition, the inhibition at 50 µM with Tritrichomonas foetus is 60.6%.

As for `CCN(CC)CC#CCN1C(=O)C(=O)c2cc(Cl)ccc21` [Compound 3h, 5-Chloro-1-(4-diethylamino-but-2-ynyl)-1H-indole-2,3-dione], in data set [2], the cytotoxicity at 72 h, 0.2 µM worked out at 4.8%; the cytotoxicity at 72 h, 2 µM came out at 5.6%; the cytotoxicity at 72 h, 20 µM was determined as 6.4%. In addition, the inhibition at 50 µM with Tritrichomonas foetus is 42.4%.

As to `O=C1C(=O)N(CC#CCN2CCCCC2)c2ccccc21` [Compound 3a, 1-(4-Piperadin-1-yl-but-2-ynyl)-1H-indole-2,3-dione], the Cytotoxicity % inhibition in data set [1] (0.2 μM) is recorded as 6.0%; in data set [1] (2 μM), 4.0%; in data set [1] (20 μM), 7.0%. The “Average % inhibition at 50 μM (Tritrichomonas foetus)” value (“Average % inhibition at 50 μM” below) in the data set with Tritrichomonas foetus stood at 18.2%.

On to `Cc1ccc2c(c1)C(=O)C(=O)N2CC#CCN1CCOCC1` [Compound 3o, 5-Methyl-1-(4-morpholin-4yl-but-2-ynyl)-1H-indole-2,3-dione], for which, in data set [2], the cytotoxicity at 72 h, 0.2 µM is 8%; the cytotoxicity at 72 h, 2 µM came out at 7.8%; the cytotoxicity at 72 h, 20 µM amounted to 3.5%. In addition, the inhibition at 50 µM with Tritrichomonas foetus worked out at 57.6%.

For `O=C1C(=O)N(CC#CCN2CCOCC2)c2ccccc21` [Compound 3c, 1-(4-Morpholin-4-yl-but-2-ynyl)-1H-indole-2,3-dione], in data set [2], the cytotoxicity at 72 h, 0.2 µM turned out to be 13.4%; the cytotoxicity at 72 h, 2 µM amounted to 11.6%; the cytotoxicity at 72 h, 20 µM was 8.7%. Further, the inhibition at 50 µM in the data set on Tritrichomonas foetus amounted to 9.1%.

Turning to `O=C1C(=O)N(CC#CCN2CCOCC2)c2ccc(Cl)cc21` [Compound 3g, 5-Chloro-1-(4-morpholin-4-yl-but-2-ynyl)-1H-indole-2,3-dione], in data set [2], the cytotoxicity at 72 h, 0.2 µM is 0.8%; the cytotoxicity at 72 h, 2 µM was found to be 4.3%; the cytotoxicity at 72 h, 20 µM worked out at 3.4%. In addition, in the data set with Tritrichomonas foetus, the inhibition at 50 µM is 22.7%.

In the case of `O=C1C(=O)N(CC#CCN2CCN(c3ccnc4cc(Cl)ccc34)CC2)c2ccc(Cl)cc21` [Compound 7c, 5-Chloro-1-{4-[4-(7-chloro-quinolin-4-yl)-piperazin-1-yl]-but-2-ynyl}-1H-indole-2,3-dione], the “Cytotoxicity … (in words)” value in data set [1] is reported as “no cytotoxicity; also recorded: minimal toxicity”. In data set [2], the cytotoxicity at 72 h, 0.2 µM turned out to be 6.1%; the cytotoxicity at 72 h, 2 µM was found to be 1.2%; the cytotoxicity at 72 h, 20 µM came out at 1.4%. For the same compound, the inhibition at 50 µM with Tritrichomonas foetus was 100%.

Consider `CCN(CC)CC#CCN1C(=O)C(=O)c2cc(F)ccc21` [Compound 3l, 1-(4-Diethylamino-but-2-ynyl)-5-fluoro-1H-indole-2,3-dione], for which, in data set [2], the cytotoxicity at 72 h, 0.2 µM worked out at 11.6%; the cytotoxicity at 72 h, 2 µM was found to be 14.5%; the cytotoxicity at 72 h, 20 µM is 7.9%. In addition, the inhibition at 50 µM in the data set with Tritrichomonas foetus worked out at 18.2%.

On to `CCN(CC)CC#CCN1C(=O)C(=O)c2ccccc21` [Compound 3d, 1-(4-Diethylamino-but-2-ynyl)-1H-indole-2,3-dione], for which, in data set [2], the cytotoxicity at 72 h, 0.2 µM amounted to 8%; the cytotoxicity at 72 h, 2 µM stood at 4.6%; the cytotoxicity at 72 h, 20 µM was 8%. Also, the inhibition at 50 µM in the data set on Tritrichomonas foetus turned out to be 22.7%.

Consider `O=C1C(=O)N(CC#CCN2CCCCC2)c2ccc(Cl)cc21` [Compound 3e, 5-Chloro-1-(4-piperidin-1-yl-but-2-ynyl)-1H-indole-2,3-dione], for which, in data set [2], the cytotoxicity at 72 h, 0.2 µM came to 11.1%; the cytotoxicity at 72 h, 2 µM was found to be 10.7%; the cytotoxicity at 72 h, 20 µM came out at 18.7%. Moreover, in the data set on Tritrichomonas foetus, the inhibition at 50 µM was 3%.

As to `O=C1C(=O)N(CC#CCN2CCOCC2)c2ccc(F)cc21` [Compound 3k, 5-Fluoro-1-(4-morpholin-4-yl-but-2-ynyl)-1H-indole-2,3-dione], in data set [2], the cytotoxicity at 72 h, 0.2 µM worked out at 3.8%; the cytotoxicity at 72 h, 2 µM was 0.7%; the cytotoxicity at 72 h, 20 µM turned out to be 3.2%. Also, the inhibition at 50 µM with Tritrichomonas foetus worked out at 56.1%.

As for `O=C1C(=O)N(CC#CCN2CCCCC2)c2ccc(F)cc21` [Compound 3i, 5-Fluoro-1-(4-piperidin-1-yl-but-2-ynyl)-1H-indole-2,3-dione], in data set [2], the cytotoxicity at 72 h, 0.2 µM is -4.7%; the cytotoxicity at 72 h, 2 µM was -6%; the cytotoxicity at 72 h, 20 µM is 5.1%. Further, the inhibition at 50 µM in the data set on Tritrichomonas foetus was 40.9%.

On to `CCN(CC)CC#CCN1C(=O)C(=O)c2cc(C)ccc21` [Compound 3p, 1-(4-Diethylamino-but-2-ynyl)-5-methyl-1H-indole-2,3-dione], for which, in data set [2], the cytotoxicity at 72 h, 0.2 µM amounted to 11.5%; the cytotoxicity at 72 h, 2 µM was 10.2%; the cytotoxicity at 72 h, 20 µM stood at 11.2%. For the same compound, in the data set on Tritrichomonas foetus, the inhibition at 50 µM turned out to be 51.5%.

`O=C1C(=O)N(CC#CCN2CCN(CC#CCN3C(=O)C(=O)c4ccccc43)CC2)c2ccccc21` [Compound 5a, Bis-{1-(yl-but-2-ynyl)-1H-indole-2,3-dione} piperazine]: the Cytotoxicity % inhibition in data set [1] (0.2 μM) was determined as 6.5%; in data set [1] (2 μM), 10.3%; in data set [1] (20 μM) it was 45.8%. Also, the “Cytotoxicity … (in words)” value in data set [1] is listed as “cytotoxic”. Besides, in the data set with Tritrichomonas foetus, the “Average % inhibition at 50 μM” value is given as 3.0%.

For the compound `O=C1C(=O)N(CC#CCN2CCN(CC#CCN3C(=O)C(=O)c4cc(F)ccc43)CC2)c2ccc(F)cc21` [Compound 5c, Bis-{5-fluoro-1-(yl-but-2-ynyl)-1H-indole-2,3-dione} piperazine], the Cytotoxicity % inhibition was −0.6% in data set [1] (0.2 μM), −3.6% in data set [1] (2 μM) and 7.4% in data set [1] (20 μM). Also, the “Average % inhibition at 50 μM” value in the data set with Tritrichomonas foetus stood at 9.1%.

Consider `O=C1C(=O)N(CC#CCN2CCN(CC#CCN3C(=O)C(=O)c4cc(Cl)ccc43)CC2)c2ccc(Cl)cc21` [Compound 5b, Bis-{5-chloro-1-(yl-but-2-ynyl)-1H-indole-2,3-dione} piperazine], for which the Cytotoxicity % inhibition in data set [1] (0.2 μM) was 24.4%; in data set [1] (2 μM), 28.9%; in data set [1] (20 μM), 24.8%. Also, the “Average % inhibition at 50 μM” value in the data set on Tritrichomonas foetus is given as 7.6%.

As to “5-Methyl-1-(4-pyrrolidin-1-yl-but-2-ynyl)-1H-indole-2,3-dione [Compound 3m]”, the Cytotoxicity % inhibition in data set [1] (0.2 μM) is 6.8%; in data set [1] (2 μM) it was 10.5%; in data set [1] (20 μM), 2.4%. In the data set with Tritrichomonas foetus, the “Average % inhibition at 50 μM” value is 31.8%.

As for `Cc1ccc2c(c1)C(=O)C(=O)N2CC#CCN1CCN(CC#CCN2C(=O)C(=O)c3cc(C)ccc32)CC1` [Compound 5d, Bis-{5-methyl-1-(yl-but-2-ynyl)-1H-indole-2,3-dione} piperazine], the Cytotoxicity % inhibition in data set [1] (0.2 μM) is listed as −1.0%; in data set [1] (2 μM), 6.7%; in data set [1] (20 μM), 7.1%. In the data set with Tritrichomonas foetus, the “Average % inhibition at 50 μM” value was 71.2%.

Take `O=C1C(=O)N(CC#CCN2CCCC2)c2ccc(F)cc21` [Compound 3j, 5-Fluoro-1-(4-pyrrolidin-1-yl-but-2-ynyl)-1H-indole-2,3-dione]: in data set [2], the cytotoxicity at 72 h, 0.2 µM was 5%; the cytotoxicity at 72 h, 2 µM worked out at 4.3%; the cytotoxicity at 72 h, 20 µM is -2.7%. In addition, in the data set with Tritrichomonas foetus, the inhibition at 50 µM was 33.3%.

Take `O=C1C(=O)N(CC#CCN2CCCC2)c2ccccc21` [Compound 3b, 1-(4-Pyrrolidin-1-yl-but-2-ynyl)-1H-indole-2,3-dione]: in data set [2], the cytotoxicity at 72 h, 0.2 µM is 7%; the cytotoxicity at 72 h, 2 µM worked out at 7%; the cytotoxicity at 72 h, 20 µM stood at 3%. For the same compound, the inhibition at 50 µM with Tritrichomonas foetus is 10.6%.

Take `O=C1C(=O)N(CC#CCN2CCCC2)c2ccc(Cl)cc21` [Compound 3f, 5-Chloro-1-(4-pyrrolidin-1-yl-but-2-ynyl)-1H-indole-2,3-dione]: in data set [2], the cytotoxicity at 72 h, 0.2 µM was 4.6%; the cytotoxicity at 72 h, 2 µM was 4.3%; the cytotoxicity at 72 h, 20 µM came out at 9.6%. Moreover, the inhibition at 50 µM in the data set on Tritrichomonas foetus turned out to be 15.2%.

Consider `CS(=O)(=O)N1CCN(Cc2cc3nc(-c4cccc5[nH]ncc45)nc(N4CCOCC4)c3s2)CC1` [GDC-0941, reference compound], for which, in data set [2], the cytotoxicity at 72 h, 0.2 µM worked out at 30.2%; the cytotoxicity at 72 h, 2 µM amounted to 56.8%; the cytotoxicity at 72 h, 20 µM was found to be 72.2%.

As for `Cc1ccc2c(c1)C(=O)C(=O)N2CC#CCN1CCCC1` [Compound 3n, 5-Methyl-1-(4-pyrrolidin-1-yl-but-2-ynyl)-1H-indole-2,3-dione], in data set [2], the cytotoxicity at 72 h, 0.2 µM turned out to be 1.9%; the cytotoxicity at 72 h, 2 µM came to 4.7%; the cytotoxicity at 72 h, 20 µM stood at 6.1%. Also, the inhibition at 50 µM in the data set with Tritrichomonas foetus amounted to 65.2%.
